According to ChEMBL document CHEMBL2311522, “Design, synthesis and biological evaluation of novel aliphatic amido/sulfonamido-quaternary ammonium salts as antitumor agents” (2013):
Activity calls are given as the source filed them. The calls are words filed in the database; no cut-off is given here.

Key:
[1] = system: NCI-H23; assay: Growth inhibition of human NCI-H23 cells by SRB assay; format: functional
[2] = target: Rho-related GTP-binding protein RhoB (Homo sapiens) (UniProt P62745); assay: Transactivation of RhoB (unknown origin) transfected in human HeLa cells at 5 uM by dual luciferase reporter gene assay; format: cell-based
Rho-related GTP-binding protein RhoB (Homo sapiens), sequence (P62745 whole entry): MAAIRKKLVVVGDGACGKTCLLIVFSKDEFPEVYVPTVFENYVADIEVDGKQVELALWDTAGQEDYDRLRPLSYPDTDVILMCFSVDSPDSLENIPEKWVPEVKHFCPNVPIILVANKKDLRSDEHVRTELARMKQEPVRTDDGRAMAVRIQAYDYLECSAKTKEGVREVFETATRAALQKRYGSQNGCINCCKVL
Outline: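 HeLa cells at 75–90% confluency were transiently cotransfected with a pGL2-RhoB-firefly luciferase promoter construct, then exposed to compounds. RhoB promoter activation was read as luciferase activity with a dual-luciferase reporter system. NSC126188 and perifosine, each at the same concentration as the compounds, served as positive controls.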

[3] = system: HCT-15; assay: Growth inhibition of human HCT15 cells by SRB assay; format: functional
[4] = system: MDA-MB-231; assay: Growth inhibition of human MDA-MB-231 cells by SRB assay; format: functional
[5] = system: ACHN; assay: Growth inhibition of human ACHN cells by SRB assay; format: functional
[6] = system: PC-3; assay: Growth inhibition of human PC3 cells by SRB assay; format: functional
[7] = system: NUGC-3; assay: Growth inhibition of human NUGC3 cells by SRB assay; format: functional

| Compound | GI50 [1] | Activity [2] | GI50 [3] | GI50 [4] | GI50 [5] | GI50 [6] | GI50 [7] |
| --- | --- | --- | --- | --- | --- | --- | --- |
| CCCCCCCCCCCCCCCCS(=O)(=O)N1CCC[N+](C)(C)CC1 | 3400 nM | Active | 770 nM | 590 nM | 2010 nM | 400 nM | 380 nM |
| CCCCCCCCCCCCS(=O)(=O)N1CCC[N+](C)(C)CC1 | 960 nM | Active | 960 nM | 840 nM | 1160 nM | 380 nM | 240 nM |
| CCCCCCCCCCCCCC(=O)N1CCC[N+](C)(Cc2cccc([N+](=O)[O-])c2)CC1 (stereo not given) | 890 nM | Active | inactive | 710 nM | 820 nM | 180 nM | 460 nM |
| CCCCCCCCCCCCCCS(=O)(=O)N1CCC[N+](C)(C)CC1 | 800 nM | Active | 380 nM | 830 nM | 1330 nM | 620 nM | 250 nM |
| CCCCCCCCCCCCCCCC(=O)N1CCC[N+](C)(C)CC1 | 2380 nM | Active | 930 nM | 940 nM | 400 nM | 400 nM | 210 nM |
| CCCCCCCCCCCCCCCC(=O)N1CC[N+](C)(C)CC1 |  | Active | 580 nM |  |  | 480 nM | 290 nM |
| CCCCCCCCCCCCCCCCCCCC(=O)N1CCC[N+](C)(C)CC1 | 3840 nM | Active | 990 nM | 2220 nM | 2780 nM | inactive | 360 nM |
| CCCCCCCCCCCCCCCC(=O)Nc1ccc([N+](C)(C)C)cc1 | 1800 nM |  | 2370 nM | 2830 nM | 3150 nM | 790 nM | 700 nM |
| CCCCCCCCCCCCCCCCCC(=O)N1CCC[N+](C)(C)CC1 | 1160 nM |  | 400 nM | 670 nM | 570 nM | 240 nM | 260 nM |
| CCCCCCCCCCCCCC(=O)Nc1ccc([N+](C)(C)C)cc1 | 4140 nM |  | 1360 nM | 3560 nM | 4540 nM | 540 nM | 740 nM |
| CCCCCCCCCCCCCCCC(=O)N1CCC[N+](C)(Cc2cccc(OC(F)(F)F)c2)CC1 (stereo not given) | 1450 nM |  | inactive | 1340 nM | 1930 nM | 630 nM | 870 nM |
| C=CC[N+]1(C)CCCN(C(=O)CCCCCCCCCCCCC)CC1 (stereo not given) | 280 nM | Active | inactive | 450 nM | 440 nM | 180 nM | 260 nM |
| CCCCCCCCCCCCCCCCCCOP(=O)([O-])OC1CC[N+](C)(C)CC1 [PERIFOSINE] |  |  |  |  |  | 440 nM | 540 nM |
| CCCCCCCCCCCCCC(=O)N1CCC[N+](C)(Cc2ccc(F)cc2)CC1 (stereo not given) | 1480 nM |  | inactive | 1480 nM | 1100 nM | 450 nM | 940 nM |
| CCCCCCCCCCCCCCCCCC(=O)Nc1ccc([N+](C)(C)C)cc1 | 3290 nM |  | 1220 nM | 4340 nM | 1870 nM | 1200 nM | 410 nM |
| CCCCCCCCCCCCCC(=O)N1CCC[N+](C)(Cc2ccccc2)CC1 (stereo not given) | 1070 nM | Active | inactive | 1160 nM | 1000 nM | 450 nM | 310 nM |
| CCCCCCCCCCCCCCCCCCCC(=O)Nc1ccc([N+](C)(C)C)cc1 | 1930 nM |  | 3020 nM | 3680 nM | 1760 nM | 1630 nM | 1280 nM |
| CCCCCCCCCCCCCC(=O)N1CCC[N+](C)(C)CC1 | 1360 nM | Active | 1700 nM | 980 nM | 490 nM | 360 nM | 80 nM |
| CCCCCCCCCCCCCCS(=O)(=O)Nc1ccc([N+](C)(C)C)cc1 | 730 nM |  | 3380 nM | 4540 nM | inactive | 900 nM | 1740 nM |
| CCCCCCCCCCCCCC(=O)N1CCC[N+](C)(CC)CC1 (stereo not given) | 1180 nM | Active | 1860 nM | 680 nM | 1610 nM | 270 nM | 220 nM |
| CCCCCCCCCCCCS(=O)(=O)Nc1ccc([N+](C)(C)C)cc1 | 3940 nM |  | inactive | inactive | 4500 nM | 1020 nM | 1210 nM |
